Data reported in ChEMBL document CHEMBL1146219, “Synthesis and evaluation of novel radioiodinated benzamides for malignant melanoma” (J Med Chem, 2007).

Columns and labels:
Format in all cases: ADME, organism-based
Details in all cases: in vivo
Brain [1] = assay: Biodistribution in brain of B16F0 tumor bearing C57BL/6J mouse at 0.37-0.74 MBq, iv after 24 hrs in presence of haloperidol
Heart [2] = assay: Biodistribution in heart of B16F0 tumor bearing C57BL/6J mouse at 0.37-0.74 MBq, iv after 24 hrs
Summary of the method: (§1)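 Female C57BL/6J mice (15-18 g) were given B16F0 cells subcutaneously in the left flank (0.1 mL of 3 × 10⁶ viable cells/mL in Ca²⁺/Mg²⁺-free PBS) at 6-7 weeks and used after ten days. [¹²³I]benzamide (0.37-0.74 MBq, 100 µL, saline) was injected via the tail vein. Groups of n = 5 were killed by CO₂ and cervical dislocation. Organs were weighed and γ-counted, and the carcass was counted too.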

Liver [3] = assay: Biodistribution in liver of B16F0 tumor bearing C57BL/6J mouse at 0.37-0.74 MBq, iv after 3 hrs; summary of the method: as §1
Kidney [4] = assay: Biodistribution in kidney of B16F0 tumor bearing C57BL/6J mouse at 0.37-0.74 MBq, iv after 72 hrs; summary of the method: as §1
Heart [5] = assay: Biodistribution in heart of B16F0 tumor bearing C57BL/6J mouse at 0.37-0.74 MBq, iv after 48 hrs; summary of the method: as §1
Kidney [6] = assay: Biodistribution in kidney of B16F0 tumor bearing C57BL/6J mouse at 0.37-0.74 MBq, iv after 1 hr; summary of the method: as §1
Kidney [7] = assay: Biodistribution in kidney of B16F0 tumor bearing C57BL/6J mouse at 0.37-0.74 MBq, iv after 3 hrs; summary of the method: as §1
Liver [8] = assay: Biodistribution in liver of B16F0 tumor bearing C57BL/6J mouse at 0.37-0.74 MBq, iv after 24 hrs; summary of the method: as §1
Brain [9] = assay: Biodistribution in brain of B16F0 tumor bearing C57BL/6J mouse at 0.37-0.74 MBq, iv after 72 hrs; summary of the method: as §1
[10] = Biodistribution in eye of B16F0 tumor bearing C57BL/6J mouse at 0.37-0.74 MBq, iv after 24 hrs in presence of haloperidol
Summary of the method: (§2)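 Haloperidol blocking in B16F0-bearing C57BL/6J mice: 1 mg/kg haloperidol was given iv 5 min before the iv [¹²³I]benzamide (0.37-0.74 MBq). Groups of n = 5 were killed at 1 or 24 h. Tissues were weighed and γ-counted as in the biodistribution study and compared with untreated controls by one-way ANOVA, with p < 0.01 taken as significant.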

Heart [11] = assay: Biodistribution in heart of B16F0 tumor bearing C57BL/6J mouse at 0.37-0.74 MBq, iv after 72 hrs; summary of the method: as §1
Liver [12] = assay: Biodistribution in liver of B16F0 tumor bearing C57BL/6J mouse at 0.37-0.74 MBq, iv after 1 hr in presence of haloperidol; summary of the method: as §2
Lung = assay: Biodistribution in lung of B16F0 tumor bearing C57BL/6J mouse at 0.37-0.74 MBq, iv after 1 hr in presence of haloperidol; summary of the method: as §2
Brain [13] = assay: Biodistribution in brain of B16F0 tumor bearing C57BL/6J mouse at 0.37-0.74 MBq, iv after 1 hr in presence of haloperidol
[14] = Biodistribution in eye of B16F0 tumor bearing C57BL/6J mouse at 0.37-0.74 MBq, iv after 1 hr in presence of haloperidol; summary of the method: as §2
Blood = assay: Biodistribution in blood of B16F0 tumor bearing C57BL/6J mouse at 0.37-0.74 MBq, iv after 24 hrs in presence of haloperidol
Brain [15] = assay: Biodistribution in brain of B16F0 tumor bearing C57BL/6J mouse at 0.37-0.74 MBq, iv after 3 hrs; summary of the method: as §1
Brain [16] = assay: Biodistribution in brain of B16F0 tumor bearing C57BL/6J mouse at 0.37-0.74 MBq, iv after 48 hrs; summary of the method: as §1
Brain [17] = assay: Biodistribution in brain of B16F0 tumor bearing C57BL/6J mouse at 0.37-0.74 MBq, iv after 6 hrs; summary of the method: as §1
Kidney [18] = assay: Biodistribution in kidney of B16F0 tumor bearing C57BL/6J mouse at 0.37-0.74 MBq, iv after 24 hrs; summary of the method: as §1
Heart [19] = assay: Biodistribution in heart of B16F0 tumor bearing C57BL/6J mouse at 0.37-0.74 MBq, iv after 6 hrs; summary of the method: as §1

Drug uptake (Brain [1]): 0.002 % ID/g | Drug uptake (Heart [2]): 0.12 % ID/g | Drug uptake (Liver [3]): 5 % ID/g | Drug uptake (Kidney [4]): 0.1 % ID/g | Drug uptake (Heart [5]): 0.13 % ID/g | Drug uptake (Kidney [6]): 21.6 % ID/g | Drug uptake (Kidney [7]): 3.9 % ID/g | Drug uptake (Liver [8]): 0.47 % ID/g | Drug uptake (Brain [9]): 0.01 % ID/g | Drug uptake [10]: 18.7 % ID/g | Drug uptake (Heart [11]): 0.06 % ID/g | Drug uptake (Liver [12]): 15.6 % ID/g | Drug uptake (Lung): 1.54 % ID/g | Drug uptake (Brain [13]): 0.06 % ID/g | Drug uptake [14]: 16.9 % ID/g | Drug uptake (Blood): 0.02 % ID/g | Drug uptake (Brain [15]): 0.04 % ID/g | Drug uptake (Brain [16]): 0.01 % ID/g | Drug uptake (Brain [17]): 0.03 % ID/g | Drug uptake (Kidney [18]): 0.12 % ID/g | Drug uptake (Heart [19]): 0.75 % ID/g
SMILES: CCCCN(C)CCCCNC(=O)c1cc([123I])c(NC(C)=O)cc1OC
